In experiment [1] the target is T1, Thymidine kinase 2, mitochondrial (Homo sapiens, UniProt O00142).
T1 sequence (O00142 whole entry): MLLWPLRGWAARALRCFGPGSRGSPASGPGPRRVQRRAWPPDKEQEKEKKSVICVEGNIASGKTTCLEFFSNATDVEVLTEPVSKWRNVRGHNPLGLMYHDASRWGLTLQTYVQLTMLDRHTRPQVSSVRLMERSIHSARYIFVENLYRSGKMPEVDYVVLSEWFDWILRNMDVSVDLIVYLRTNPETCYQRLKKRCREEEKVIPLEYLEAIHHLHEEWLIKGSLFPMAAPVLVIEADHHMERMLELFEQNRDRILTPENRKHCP
As to the kind of experiment: Inhibition of human TK2 assessed as [methyl-3H]dThd phosphorylation. In outline:
(§1)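 Purified recombinant GST-fusion kinases (from pGEX-5X-1 cDNAs) assayed in 50 mM Tris–HCl pH 8.0, 2.5 mM MgCl₂, 10 mM DTT, 0.5 mM CHAPS, 3 mg/mL BSA, 2.5 mM ATP, 0.25 µCi [methyl-³H]dThd (2 µM), ± varying inhibitor levels, 37 °C for 30 min. Reactions spotted on DE-81 filter disks, washed, and counted by scintillation. IC50 is the concentration halving dThd phosphorylation.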

For experiment [2], the target named is T2, Thymidine kinase, cytosolic (Homo sapiens, UniProt P04183).
T2 sequence (P04183 whole entry): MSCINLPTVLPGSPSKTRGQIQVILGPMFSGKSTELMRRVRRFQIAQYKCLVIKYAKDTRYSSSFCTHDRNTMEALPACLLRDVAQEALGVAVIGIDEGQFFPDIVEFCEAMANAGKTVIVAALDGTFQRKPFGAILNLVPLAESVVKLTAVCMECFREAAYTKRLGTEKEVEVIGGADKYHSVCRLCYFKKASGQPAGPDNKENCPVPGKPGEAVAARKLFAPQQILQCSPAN
Kind of experiment: Inhibition of human TK1 assessed as [methyl-3H]dThd phosphorylation. The essentials: as §1

Experiment [3] addresses T3, Thymidine kinase (Human alphaherpesvirus 1, UniProt Q9QNF7).
T3 sequence (Q9QNF7 whole entry): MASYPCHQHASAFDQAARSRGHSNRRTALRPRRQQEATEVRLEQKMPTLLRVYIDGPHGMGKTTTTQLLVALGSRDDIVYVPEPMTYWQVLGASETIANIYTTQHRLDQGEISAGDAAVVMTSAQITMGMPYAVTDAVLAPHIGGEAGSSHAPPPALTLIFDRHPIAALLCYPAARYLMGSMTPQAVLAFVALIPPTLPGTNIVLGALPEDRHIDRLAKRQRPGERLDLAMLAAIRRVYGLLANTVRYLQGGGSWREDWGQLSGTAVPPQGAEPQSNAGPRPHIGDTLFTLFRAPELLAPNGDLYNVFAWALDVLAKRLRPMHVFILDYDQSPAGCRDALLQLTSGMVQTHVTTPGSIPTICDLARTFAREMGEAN
Kind of experiment: Inhibition of HSV1 TK assessed as [methyl-3H]dThd phosphorylation. In outline: as §1

The target of another experiment is T4, Deoxynucleoside kinase (Drosophila melanogaster, UniProt Q9XZT6).
T4 sequence (Q9XZT6 whole entry): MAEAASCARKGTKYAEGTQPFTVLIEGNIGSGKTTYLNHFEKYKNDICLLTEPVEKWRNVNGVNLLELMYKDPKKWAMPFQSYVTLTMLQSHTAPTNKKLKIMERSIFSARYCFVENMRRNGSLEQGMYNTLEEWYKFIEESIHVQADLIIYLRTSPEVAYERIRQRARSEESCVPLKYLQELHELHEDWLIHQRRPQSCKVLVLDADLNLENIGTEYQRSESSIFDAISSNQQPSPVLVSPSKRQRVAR
Kind of experiment: Inhibition of Drosophila melanogaster dNK assessed as [methyl-3H]dThd phosphorylation. In outline:
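Purified recombinant enzyme expressed as a GST fusion. Mix: 50 mM Tris–HCl pH 8.0, 2.5 mM MgCl2, 10 mM DTT, 0.5 mM CHAPS, 3 mg/mL BSA, 2.5 mM ATP, 2 µM [methyl-3H]dThd (0.25 µCi). Incubated 37 °C, 30 min, with varied inhibitor levels. Aliquots spotted on DE-81 disks, washed, scintillation-counted.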

For experiment [4], the target named is T5, Thymidine kinase (Varicella-zoster virus (strain Dumas) (HHV-3) (Human herpesvirus 3), UniProt P09250).
T5 sequence (P09250 whole entry): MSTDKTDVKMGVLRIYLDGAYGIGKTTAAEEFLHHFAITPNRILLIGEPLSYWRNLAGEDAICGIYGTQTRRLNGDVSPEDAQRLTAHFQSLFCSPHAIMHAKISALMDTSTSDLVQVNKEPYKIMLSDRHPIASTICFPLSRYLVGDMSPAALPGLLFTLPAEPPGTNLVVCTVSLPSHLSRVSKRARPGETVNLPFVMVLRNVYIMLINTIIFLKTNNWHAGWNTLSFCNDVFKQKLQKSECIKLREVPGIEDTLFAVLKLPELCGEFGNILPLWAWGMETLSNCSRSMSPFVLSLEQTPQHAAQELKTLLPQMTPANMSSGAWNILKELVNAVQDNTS
Kind of experiment: Inhibition of VZV TK assessed as [methyl-3H]dThd phosphorylation. The arrangement: species or system Human alphaherpesvirus 3.

Molecules are shown by their SMILES.

For the compound `O=c1[nH]c(=O)n([C@@H]2O[C@H](CO)[C@@H](O)[C@@H]2O)cc1/C=C/Br` [SORIVUDINE], the IC50 (usually the point on the concentration scale where inhibition reaches its midpoint) in experiment [1] was 43 µM; in experiment [2], above 500 µM; on Thymidine kinase [3], 3.6 µM; at Deoxynucleoside kinase, 28 µM; on Thymidine kinase [4], 3.2 µM.
For `NCCCC(=O)O[C@H]1[C@H](O)[C@@H](CO)O[C@H]1n1cc(/C=C/Br)c(=O)[nH]c1=O`, in that order: 187 µM, above 500 µM, 17 µM, 160 µM and 3.6 µM.
For the compound `CCCCCCCCCC(=O)O[C@H]1[C@H](O)[C@@H](CO)O[C@H]1n1cc(C)c(=O)[nH]c1=O`, the IC50 on Thymidine kinase [3] was at least 1000 µM.
Still for that read-out and setting: the value for `CCCCC(=O)O[C@H]1[C@H](O)[C@@H](CO)O[C@H]1n1cc(C)c(=O)[nH]c1=O` was above 1000 µM.
Take `Nc1ccn([C@@H]2O[C@H](CO)[C@@H](O)[C@@H]2O)c(=O)n1` [CYTARABINE]: at Thymidine kinase [3], the IC50 was above 1000 µM.
For the compound `CC(C)(C)OC(=O)NCCCCCCCC(=O)O[C@H]1[C@H](O)[C@@H](CO)O[C@H]1n1cc(/C=C/Br)c(=O)[nH]c1=O`, the IC50 in experiment [1] was found to be 6.4 µM; at Thymidine kinase [3] it was 447 µM; on Deoxynucleoside kinase it was 74 µM; on Thymidine kinase [4], 349 µM.
For `CCCCCCCC(=O)O[C@H]1[C@H](O)[C@@H](CO)O[C@H]1n1cnc2c(=O)[nH]c(N)nc21`, the IC50 (in experiment [1]; in experiment [2]; on Thymidine kinase [3]; on Deoxynucleoside kinase; at Thymidine kinase [4]) was above 500 µM throughout.
In the case of `CC(C)(C)OC(=O)NCCCCCCCCCCCC(=O)O[C@H]1[C@H](O)[C@@H](CO)O[C@H]1n1cc(/C=C/Br)c(=O)[nH]c1=O`, the IC50 in experiment [1] is 3.8 µM; at Thymidine kinase [3], above 500 µM; at Deoxynucleoside kinase, at least 500 µM; at Thymidine kinase [4], above 500 µM.
`CCCCCCCC(=O)O[C@H]1[C@H](O)[C@@H](CO)O[C@H]1n1cc(C)c(=O)[nH]c1=O`: the IC50 in experiment [1] is 120 µM; in experiment [2], above 1000 µM; on Thymidine kinase [3] it was above 1000 µM; at Deoxynucleoside kinase, above 1000 µM; on Thymidine kinase [4], above 1000 µM.
For the compound `Cc1cn([C@@H]2O[C@H](CO)[C@@H](O)[C@@H]2OCc2ccccc2)c(=O)[nH]c1=O`, the IC50 in experiment [1] was 801 µM; in experiment [2], above 1000 µM; at Thymidine kinase [3] it was above 1000 µM; at Deoxynucleoside kinase, above 1000 µM; at Thymidine kinase [4], above 1000 µM.
For the compound `NCCCCCC(=O)O[C@H]1[C@H](O)[C@@H](CO)O[C@H]1n1cc(/C=C/Br)c(=O)[nH]c1=O`, the half-inhibitory concentration (IC50) in experiment [1] is above 500 µM; in experiment [2], above 500 µM; at Thymidine kinase [3], 322 µM; on Deoxynucleoside kinase it was above 500 µM; on Thymidine kinase [4], 94 µM.
For `Cc1cn([C@@H]2O[C@H](CO)[C@@H](O)[C@@H]2O)c(=O)[nH]c1=O`, the half-maximal inhibitory concentration (IC50) on Thymidine kinase [3] is 24 µM.
Take `CCCCCCCCn1c(=O)c(C)cn([C@@H]2O[C@H](CO)[C@@H](O)[C@@H]2O)c1=O`: the IC50 (in experiment [1]; in experiment [2]; at Thymidine kinase [3]; on Deoxynucleoside kinase; on Thymidine kinase [4]) was above 500 µM throughout.
As to `COCC(=O)O[C@H]1[C@H](O)[C@@H](CO)O[C@H]1n1cc(/C=C/Br)c(=O)[nH]c1=O`, the IC50 on Thymidine kinase [3] was found to be 84 µM; on Deoxynucleoside kinase, 215 µM.
Take `CC(C)(C)OC(=O)NCCCCCC(=O)O[C@H]1[C@H](O)[C@@H](CO)O[C@H]1n1cc(/C=C/Br)c(=O)[nH]c1=O`: the IC50 in experiment [1] is 61 µM; at Thymidine kinase [3], at least 500 µM; at Deoxynucleoside kinase it was 77 µM; on Thymidine kinase [4] it was 277 µM.
For `COc1ccc(CC(=O)O[C@H]2[C@H](O)[C@@H](CO)O[C@H]2n2cc(/C=C/Br)c(=O)[nH]c2=O)cc1`, in that order: 44 µM, 68 µM, 182 µM and 39 µM.
As for `CCCCCCCCCCCC(=O)O[C@H]1[C@H](O)[C@@H](CO)O[C@H]1n1cc(C)c(=O)[nH]c1=O`, the IC50 (in experiment [2]; on Thymidine kinase [3]) was at least 1000 µM each time.
`O=C(Cc1ccccc1)O[C@H]1[C@H](O)[C@@H](CO)O[C@H]1n1cc(/C=C/Br)c(=O)[nH]c1=O`: the IC50 in experiment [1] came out at 74 µM; on Thymidine kinase [3] it was 247 µM; on Deoxynucleoside kinase, 419 µM; at Thymidine kinase [4] it was 268 µM.
For `CCCCCCCCO[C@H]1[C@H](O)[C@@H](CO)O[C@H]1n1cc(C)c(=O)n(CCCCCCCC)c1=O`, in that order: above 1000 µM, above 1000 µM, above 1000 µM and above 1000 µM.
For `CCCCCCCCCC(=O)N[C@H]1[C@H](O)[C@@H](CO)O[C@H]1n1cc(C)c(=O)[nH]c1=O`, in that order: 480 µM, above 500 µM, above 500 µM and above 500 µM.
On to `CCCCCCCC(=O)Nc1nc2c(ncn2[C@@H]2O[C@H](CO)[C@@H](O)[C@@H]2OC(=O)CCCCCCC)c(=O)[nH]1`, for which the IC50 (in experiment [1]; in experiment [2]; on Thymidine kinase [3]; at Deoxynucleoside kinase; at Thymidine kinase [4]) was above 500 µM each time.
As for `CC(C)(C)OC(=O)NCCCC(=O)O[C@H]1[C@H](O)[C@@H](CO)O[C@H]1n1cc(/C=C/Br)c(=O)[nH]c1=O`, the IC50 in experiment [1] amounted to 55 µM; on Thymidine kinase [3], 485 µM; on Deoxynucleoside kinase, 133 µM; on Thymidine kinase [4] it was 130 µM.
Turning to `CCCCCCCC(=O)O[C@H]1[C@H](O)[C@@H](CO)O[C@H]1n1cc(/C=C/Br)c(=O)[nH]c1=O`, the IC50 on Thymidine kinase [3] was at least 1000 µM.
For the compound `CCCCC(=O)O[C@H]1[C@H](O)[C@@H](CO)O[C@H]1n1cnc2c(=O)[nH]c(N)nc21`, the IC50 (in experiment [1]; in experiment [2]; on Thymidine kinase [3]; on Deoxynucleoside kinase; at Thymidine kinase [4]) was above 500 µM each time.
With `Nc1nc2c(ncn2[C@@H]2O[C@H](CO)[C@@H](O)[C@@H]2O)c(=O)[nH]1`, the IC50 (in experiment [1]; in experiment [2]; at Thymidine kinase [3]; on Deoxynucleoside kinase; on Thymidine kinase [4]) was above 500 µM each time.
Take `CCCCCCCCO[C@H]1[C@H](O)[C@@H](CO)O[C@H]1n1cc(C)c(=O)[nH]c1=O`: at Thymidine kinase [3], the IC50 is above 1000 µM.
